What follows are compounds tested on HeLa (assay: Membranolytic activity in human HeLa cells expressing GFP after 5 mins by fluorescence leakage assay).
Format: functional, cell-based
Summary of the method: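 GFP-expressing HeLa cells (1 × 10^4/well, grown 24 h) were treated with peptides at various concentrations in PBS for 5 min. Supernatant was collected after centrifugation at 1000g and its fluorescence read at 485/535 nm. 1% Triton X-100 defined 100% leakage, and LC50 was calculated from three independent experiments.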

Compound | LC50 [µM]
CC(C)C[C@H](NC(=O)[C@H](CCCNC(=N)N)NC(=O)[C@H](CC(C)C)NC(=O)[C@H](CC(C)C)NC(=O)[C@H](CCCNC(=N)N)NC(=O)[C@H](CCCNC(=N)N)NC(=O)[C@H](CC(C)C)NC(=O)[C@H](CCCNC(=N)N)NC(=O)[C@H](CC(C)C)NC(=O)[C@H](CC(C)C)NC(=O)[C@H](CCCNC(=N)N)NC(=O)[C@H](CC(C)C)NC(=O)[C@H](CC(C)C)NC(=O)[C@H](CCCNC(=N)N)NC(=O)CNC(=O)CNC(=O)[C@@H](N)Cc1cnc[nH]1)C(N)=O | 25.9
H-HGGKLLKLLKKLLKLLK-NH2 | 3.6
H-HGGKLLKLLKLKKLLKL-NH2 | 38.8
H-HGGRLLRLLRRLLRLLR-NH2 | 3.9

Source: ChEMBL document CHEMBL3826940, “Amphipathicity Determines Different Cytotoxic Mechanisms of Lysine- or Arginine-Rich Cationic Hydrophobic Peptides in Cancer Cells” (J Med Chem, 2016)
